From PMC7781011 (Journal of Inflammation Research, 2020)
Where two headings read alike, the source gives them in different places.

Columns and labels:
mouse mPGES-1 = biological target: T1, mouse mPGES-1 (Mus musculus, UniProt Q9JM51); experiment: Cell-free mPGES-1 assay; assay type: biochemical
T1 sequence (Q9JM51 1-153): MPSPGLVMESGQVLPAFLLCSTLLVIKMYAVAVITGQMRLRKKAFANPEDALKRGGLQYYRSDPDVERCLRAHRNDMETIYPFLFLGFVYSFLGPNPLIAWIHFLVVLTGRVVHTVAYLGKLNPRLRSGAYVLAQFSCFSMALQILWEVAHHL
Method in brief: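 Enzyme in 15 mM Tris-HCl pH 7.4 with 1 mM GSH, preincubated 20 min with compound (0.1–100 µM); plate held 15 min at 20°C. PGH2 (final 2.8 µM) added, 45 s at room temperature, then stopped with SnCl2 in 1N HCl. PGE2 by ELISA, in triplicate, % inhibition versus untreated. Human enzyme from E. coli or commercial; mouse enzyme from vas deferens/seminal vesicles. IC50 by four-parameter nonlinear regression.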

rat 5-LOX = biological target: T2, rat 5-LOX (Rattus norvegicus, UniProt P12527); experiment: Cell-free fluorometric 5-LOX assay; assay type: biochemical
T2 sequence (P12527 1-673): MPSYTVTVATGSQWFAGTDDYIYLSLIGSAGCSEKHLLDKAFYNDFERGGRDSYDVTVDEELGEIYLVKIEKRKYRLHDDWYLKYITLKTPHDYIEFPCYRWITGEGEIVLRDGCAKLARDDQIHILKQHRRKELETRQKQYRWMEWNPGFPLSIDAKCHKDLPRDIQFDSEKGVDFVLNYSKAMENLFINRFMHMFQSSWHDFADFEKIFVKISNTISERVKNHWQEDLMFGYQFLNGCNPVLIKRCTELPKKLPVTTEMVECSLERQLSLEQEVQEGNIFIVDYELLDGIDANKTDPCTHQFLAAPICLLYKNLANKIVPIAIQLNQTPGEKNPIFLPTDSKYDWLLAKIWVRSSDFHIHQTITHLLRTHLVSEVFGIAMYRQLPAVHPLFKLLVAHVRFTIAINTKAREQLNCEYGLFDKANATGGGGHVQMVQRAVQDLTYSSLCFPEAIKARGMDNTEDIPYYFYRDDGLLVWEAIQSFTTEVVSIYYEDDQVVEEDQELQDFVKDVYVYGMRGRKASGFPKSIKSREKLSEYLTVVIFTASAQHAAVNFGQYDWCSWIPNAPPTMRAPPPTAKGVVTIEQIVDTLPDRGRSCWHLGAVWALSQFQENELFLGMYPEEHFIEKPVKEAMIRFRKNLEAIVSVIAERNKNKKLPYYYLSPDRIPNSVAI

human COX-1 = human COX-1 (Homo sapiens, UniProt P23219); experiment: Cell-free fluorometric COX-1 assay; assay type: biochemical
Chain of human COX-1 (P23219 24-599): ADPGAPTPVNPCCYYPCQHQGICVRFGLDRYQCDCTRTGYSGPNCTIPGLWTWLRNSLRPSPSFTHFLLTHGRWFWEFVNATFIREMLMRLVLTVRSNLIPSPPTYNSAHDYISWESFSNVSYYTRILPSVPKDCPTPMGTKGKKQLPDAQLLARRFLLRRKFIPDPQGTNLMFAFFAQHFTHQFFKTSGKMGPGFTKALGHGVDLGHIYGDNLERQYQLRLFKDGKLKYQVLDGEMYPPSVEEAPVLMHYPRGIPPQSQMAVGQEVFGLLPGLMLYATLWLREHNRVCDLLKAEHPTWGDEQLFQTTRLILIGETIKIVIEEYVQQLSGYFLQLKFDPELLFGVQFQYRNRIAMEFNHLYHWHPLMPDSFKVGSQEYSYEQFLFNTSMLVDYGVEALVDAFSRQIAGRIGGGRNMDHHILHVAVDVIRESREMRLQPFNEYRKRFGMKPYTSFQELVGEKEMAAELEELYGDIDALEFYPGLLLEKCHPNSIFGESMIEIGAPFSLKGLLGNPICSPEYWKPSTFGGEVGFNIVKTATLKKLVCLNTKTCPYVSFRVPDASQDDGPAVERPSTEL

mouse COX-1 = biological target: T3, mouse COX-1 (Mus musculus, UniProt P22437); experiment: Cell-free fluorometric COX-1 assay; assay type: biochemical
T3 sequence (P22437 27-602): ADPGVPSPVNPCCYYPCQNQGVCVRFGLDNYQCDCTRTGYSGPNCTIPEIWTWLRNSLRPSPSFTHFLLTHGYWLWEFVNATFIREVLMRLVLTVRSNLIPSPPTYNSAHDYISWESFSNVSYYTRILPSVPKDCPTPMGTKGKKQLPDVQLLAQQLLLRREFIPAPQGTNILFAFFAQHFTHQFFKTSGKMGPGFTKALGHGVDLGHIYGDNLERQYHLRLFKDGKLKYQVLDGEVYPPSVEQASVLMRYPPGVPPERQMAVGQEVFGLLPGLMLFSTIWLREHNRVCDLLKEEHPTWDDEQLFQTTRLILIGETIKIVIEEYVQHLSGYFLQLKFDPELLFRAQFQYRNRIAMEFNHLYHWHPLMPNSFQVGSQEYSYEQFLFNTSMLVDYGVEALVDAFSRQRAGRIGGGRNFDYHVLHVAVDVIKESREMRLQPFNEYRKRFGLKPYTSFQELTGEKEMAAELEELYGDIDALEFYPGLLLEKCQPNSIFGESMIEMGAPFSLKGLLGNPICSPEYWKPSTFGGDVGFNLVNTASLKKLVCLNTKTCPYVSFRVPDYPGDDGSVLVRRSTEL

[1] = tested on: PGE2 production in LPS-stimulated macrophages of humans, mice, and rats; experiment: PGE2 production in LPS-stimulated macrophages, range over species; assay type: cell-based; details: Macrophage, read-out: IC50 range PGE2 production
Method in brief: (§1)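 Human macrophages derived from THP-1 monocytes with PMA. Rat/mouse peritoneal macrophages collected by lavage with ice-cold DMEM, selected by glass adherence (1 h, 37°C), Trypan-blue checked. Cells in DMEM+10% FBS at 10,000 (96-well) or 40,000 (24-well) per well, given non-toxic compound doses, then LPS 10 µg/mL for 24 h. PGE2, PGI2 and LTB4 measured in supernatant. IC50 by four-parameter nonlinear regression.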

[2] = tested on: LTB4 production in LPS-stimulated macrophages of humans, mice, and rats; experiment: LTB4 production in LPS-stimulated macrophages, range over species; assay type: cell-based; details: Macrophage, read-out: IC50 range LTB4 production
Method in brief: as §1

[3] = tested on: PGI2 production in LPS-stimulated macrophages of humans, mice, and rats; experiment: PGI2 production in LPS-stimulated macrophages, range over species; assay type: cell-based; details: Macrophage
Method in brief: as §1

[4] = tested on: PGE2 production, colon tumor spheroids of Apc^Pirc/+ rats; experiment: PGE2 in colon spheroid culture supernatant; assay type: cell-based, rat; details: compared with the untreated control
Method in brief: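 Pirc rat colorectal crypt/single-cell spheroids grown in ultra-low-attachment wells in B27/N2, FBS, EGF, Noggin, R-spondin 1 and Y-27632 medium, changed every other day. PGE2 in supernatants of treated and untreated wells measured by ELISA, in pg/mL.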

CC1(C)Cc2c(-c3ccccc3)c(-c3ccc(Cl)cc3)c(CC(=O)NCC(=O)O)n2C1 [LFA-9, 2-[[2-[2-(4-chlorophenyl)-6,6-dimethyl-1-phenyl-5,7-dihydropyrrolizin-3-yl]acetyl]amino]acetic acid]
IC50 (mouse mPGES-1): 520 nM
IC50 (rat 5-LOX): 890 nM
inhibition of COX-1 activity (human COX-1; cell-free, human, up to the tested range of 1 mM): did not show inhibition
inhibition of COX-1 activity (mouse COX-1; cell-free, mouse, up to the tested range of 1 mM): did not show inhibition
IC50 [1]: 470 to 780 nM
IC50 [2]: 630 to 1240 nM
IC50 ([3]; read-out: IC50 PGI2 production): > 100000 nM
inhibition of PGE2 production [4]: 82%

CC1(C)Cc2c(-c3ccccc3)c(-c3ccc(Cl)cc3)c(CC(=O)O)n2C1 [Licofelone, reference compound]
IC50 (mouse mPGES-1): > 15000 nM
IC50 (rat 5-LOX): 640 nM
IC50 (human COX-1): 1650 nM
IC50 (mouse COX-1): 1740 nM
IC50 [1]: 560 to 1310 nM
IC50 [2]: 530 to 1600 nM
IC50 ([3]; read-out: IC50 range PGI2 production): 850 to 910 nM
inhibition of PGE2 production [4]: 63%
